In brackets after ≈: the same amount, converted by molar mass.
Assays:
Assay type in all cases: functional
[1] = tested on: Candida albicans; assay: Antimicrobial activity against Candida albicans 3110 after 24 hrs by agar dilution method
In short: (§1)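 Agar dilution. Each test substance was first taken at 320 µg per 0.1 ml DMSO, mixed with 10 ml warm nutrient agar (45-50°) and left to set. C. albicans strains were streaked radially and incubated at 30°. MIC was the lowest drug concentration with no growth, read at 24 h and at 48 h. Nystatin was the positive control.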

[2] = tested on: Candida albicans; assay: Antimicrobial activity against Candida albicans ATCC 12301 after 24 hrs by agar dilution method; in short: as §1
[3] = tested on: Enterococcus durans; assay: Antimicrobial activity against Streptococcus durans NCTC 8307 after 24 hrs by agar dilution method; conditions: NCTC 8307, 24 h
In short: as §1, with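 “set. NCTC bacteria” for “set. C. albicans strains”, “at 37°.” for “at 30°.”, “concentration showing” for “concentration with”, “h. Chloramphenicol” for “h. Nystatin”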

[4] = tested on: Candida albicans; assay: Antimicrobial activity against Candida albicans 3153 after 24 hrs by agar dilution method; in short: as §1
[5] = tested on: Bacillus subtilis; assay: Antimicrobial activity against Bacillus subtilis NCTC 10400 after 24 hrs by agar dilution method; conditions: NCTC 10400, 24 h
In short: as §1, with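 “set. NCTC bacteria” for “set. C. albicans strains”, “at 37°.” for “at 30°.”, “concentration showing” for “concentration with”, “h. Chloramphenicol” for “h. Nystatin”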

[6] = tested on: Staphylococcus aureus; assay: Antimicrobial activity against Staphylococcus aureus NCTC 6571 after 24 hrs by agar dilution method; conditions: NCTC 6571, 24 h
In short: as §1, with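 “set. NCTC bacteria” for “set. C. albicans strains”, “at 37°.” for “at 30°.”, “concentration showing” for “concentration with”, “h. Chloramphenicol” for “h. Nystatin”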

[7] = tested on: Staphylococcus aureus; assay: Antimicrobial activity against Staphylococcus aureus NCTC 6571 after 48 hrs by agar dilution method; conditions: NCTC 6571, 48 h
In short: as §1, with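 “set. NCTC bacteria” for “set. C. albicans strains”, “at 37°.” for “at 30°.”, “concentration showing” for “concentration with”, “h. Chloramphenicol” for “h. Nystatin”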

[8] = tested on: Bacillus subtilis; assay: Antimicrobial activity against Bacillus subtilis NCTC 10400 after 48 hrs by agar dilution method; conditions: NCTC 10400, 48 h
In short: as §1, with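 “set. NCTC bacteria” for “set. C. albicans strains”, “at 37°.” for “at 30°.”, “concentration showing” for “concentration with”, “h. Chloramphenicol” for “h. Nystatin”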

[9] = tested on: Enterococcus durans; assay: Antimicrobial activity against Streptococcus durans NCTC 8307 after 48 hrs by agar dilution method; conditions: NCTC 8307, 48 h
In short: as §1, with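 “set. NCTC bacteria” for “set. C. albicans strains”, “at 37°.” for “at 30°.”, “concentration showing” for “concentration with”, “h. Chloramphenicol” for “h. Nystatin”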

[10] = tested on: Candida albicans; assay: Antimicrobial activity against Candida albicans 3110 after 48 hrs by agar dilution method; in short: as §1
[11] = tested on: Candida albicans; assay: Antimicrobial activity against Candida albicans 3153 after 48 hrs by agar dilution method; in short: as §1
[12] = tested on: Candida albicans; assay: Antimicrobial activity against Candida albicans ATCC 12301 after 48 hrs by agar dilution method; in short: as §1
[13] = ATCC 10231, 24 h, in the assay text read “ATCC 10231” for “ATCC 12301”, read-out: MIC
[14] = Candida albicans, 3153, 24 h, read-out: MIC
[15] = ATCC 10231, 24 h, in the assay text read “ATCC 10231” for “ATCC 12301”
[16] = ATCC 10231, 48 h, in the assay text read “ATCC 10231” for “ATCC 12301”
[17] = Candida albicans, 3110, 24 h, read-out: MIC
[18] = Candida albicans, 3110, 48 h, read-out: MIC
[19] = Candida albicans, 3153, 48 h, read-out: MIC
[20] = ATCC 10231, 48 h, in the assay text read “ATCC 10231” for “ATCC 12301”, read-out: MIC

Row | Molecule | MIC ([1]; Candida albicans, 3110, 24 h) | MIC [2, 13] | MIC [3] | MIC [4, 14] | MIC [5] | MIC ([3]; read-out: MIC) | MIC ([7]; read-out: MIC) | MIC ([8]; read-out: MIC) | MIC ([5]; read-out: MIC) | MIC ([6]; read-out: MIC) | MIC ([9]; read-out: MIC) | MIC [1, 17] | further results
1 | COc1ccc(CCCCCCCCC(=O)c2c(OC)cccc2OC)cc1 | > 32 µg/mL | < 32 µg/mL | > 32 µg/mL | < 32 µg/mL | > 32 µg/mL | – | – | – | – | – | – | – | MIC [6]: > 32 µg/mL
2 | O=C(N[C@H](CO)[C@H](O)c1ccc([N+](=O)[O-])cc1)C(Cl)Cl [CHLORAMPHENICOL] | – | – | – | – | – | 1 µg/mL (≈ 3.09 µM) | 4 µg/mL (≈ 12.4 µM) | 4 µg/mL (≈ 12.4 µM) | 4 µg/mL (≈ 12.4 µM) | 4 µg/mL (≈ 12.4 µM) | 4 µg/mL (≈ 12.4 µM) | – | –
3 | NYSTATIN | – | – | – | – | – | – | – | – | – | – | – | – | MIC [1]: 2 µg/mL; MIC [2]: 2 µg/mL; MIC [10]: 4 µg/mL; MIC [4]: 2 µg/mL; MIC [11]: 4 µg/mL; MIC [12]: 4 µg/mL
4 | COc1cccc(O)c1C(=O)CCCCCCCCc1ccc(O)cc1 | > 32 µg/mL | – | – | – | – | 2 µg/mL (≈ 5.61 µM) | 4 µg/mL (≈ 11.2 µM) | 4 µg/mL (≈ 11.2 µM) | 4 µg/mL (≈ 11.2 µM) | 4 µg/mL (≈ 11.2 µM) | 4 µg/mL (≈ 11.2 µM) | – | MIC [2, 15]: > 32 µg/mL; MIC ([4]; Candida albicans, 3153, 24 h): > 32 µg/mL
5 | Oc1ccc(CCCCCCCCC(O)c2c(O)cccc2O)cc1 (centres undefined) | > 32 µg/mL | – | – | 32 µg/mL (≈ 92.9 µM) | – | 8 µg/mL (≈ 23.2 µM) | 16 µg/mL (≈ 46.5 µM) | 4 µg/mL (≈ 11.6 µM) | 4 µg/mL (≈ 11.6 µM) | 8 µg/mL (≈ 23.2 µM) | 16 µg/mL (≈ 46.5 µM) | – | MIC [2, 15]: > 32 µg/mL; MIC ([10]; Candida albicans, 3110, 48 h): > 32 µg/mL; MIC ([11]; Candida albicans, 3153, 48 h): > 32 µg/mL; MIC [12, 16]: > 32 µg/mL
6 | O=C(CCCCCCCCc1ccc(O)cc1)c1c(O)cccc1O [MALABARICONE B] | – | 16 µg/mL (≈ 46.7 µM) | – | 4 µg/mL (≈ 11.7 µM) | – | 1 µg/mL (≈ 2.92 µM) | 1 µg/mL (≈ 2.92 µM) | 1 µg/mL (≈ 2.92 µM) | 1 µg/mL (≈ 2.92 µM) | 1 µg/mL (≈ 2.92 µM) | 2 µg/mL (≈ 5.84 µM) | 8 µg/mL (≈ 23.4 µM) | MIC [10, 18]: 8 µg/mL (≈ 23.4 µM); MIC [11, 19]: 8 µg/mL (≈ 23.4 µM); MIC [12, 20]: 16 µg/mL (≈ 46.7 µM)
7 | Oc1ccc(CCCCCCCCCc2c(O)cccc2O)cc1 | – | 16 µg/mL (≈ 48.7 µM) | – | 8 µg/mL (≈ 24.4 µM) | – | 4 µg/mL (≈ 12.2 µM) | 4 µg/mL (≈ 12.2 µM) | 4 µg/mL (≈ 12.2 µM) | 4 µg/mL (≈ 12.2 µM) | 4 µg/mL (≈ 12.2 µM) | 8 µg/mL (≈ 24.4 µM) | 8 µg/mL (≈ 24.4 µM) | MIC [10, 18]: 8 µg/mL (≈ 24.4 µM); MIC [11, 19]: 8 µg/mL (≈ 24.4 µM); MIC [12, 20]: 16 µg/mL (≈ 48.7 µM)
8 | COc1ccc(CCCCCCCCC(=O)c2c(O)cccc2OC)cc1 | > 32 µg/mL | < 32 µg/mL | > 32 µg/mL | < 32 µg/mL | > 32 µg/mL | – | – | – | – | – | – | – | MIC [6]: > 32 µg/mL
9 | CC(=O)c1c(O)cccc1O | – | – | > 32 µg/mL | – | > 32 µg/mL | – | – | – | – | – | – | < 32 µg/mL | MIC [2, 15]: > 32 µg/mL; MIC ([4]; Candida albicans, 3153, 24 h): > 32 µg/mL; MIC [6]: > 32 µg/mL
10 | O=C(CCCCCCCCc1ccc(O)c(O)c1)c1c(O)cccc1O [MALABARICONE C] | – | 32 µg/mL (≈ 89.3 µM) | – | 8 µg/mL (≈ 22.3 µM) | – | 4 µg/mL (≈ 11.2 µM) | 8 µg/mL (≈ 22.3 µM) | 2 µg/mL (≈ 5.58 µM) | 2 µg/mL (≈ 5.58 µM) | 4 µg/mL (≈ 11.2 µM) | 8 µg/mL (≈ 22.3 µM) | 8 µg/mL (≈ 22.3 µM) | MIC [10, 18]: 8 µg/mL (≈ 22.3 µM); MIC [11, 19]: 8 µg/mL (≈ 22.3 µM); MIC [12, 20]: 32 µg/mL (≈ 89.3 µM)
11 | COc1cccc(OC)c1C(=O)CCCCCCCCc1ccc(O)cc1 | – | < 32 µg/mL | > 32 µg/mL | – | > 32 µg/mL | – | – | – | – | 32 µg/mL (≈ 86.4 µM) | – | < 32 µg/mL | MIC ([10]; Candida albicans, 3110, 48 h): > 32 µg/mL; MIC ([4]; Candida albicans, 3153, 24 h): > 32 µg/mL; MIC [7]: > 32 µg/mL; MIC ([11]; Candida albicans, 3153, 48 h): > 32 µg/mL; MIC [12, 16]: > 32 µg/mL; MIC [8]: > 32 µg/mL; MIC [9]: > 32 µg/mL
